Data set [1] can be described thus: Intrinsic clearance in human liver microsomes. The class given is ADME, Microsome. Particulars: read-out: CLH. Background: Microsomes from liver hold many membrane-bound enzymes, among them those of drug oxidation.
A further data set has as its system MDR1 (P-gp), human. The data set is described as follows: Apparent permeability across apical to basolateral side in MDCK cells transfected with human MDR1 gene. The class given is ADME, cell-based, Canis lupus familiaris. Conditions: dog. Summed up:
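Transport assay on MDCK cell monolayers transfected with the human MDR1 gene; flux measured in the apical-to-basolateral direction.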

The target in data set [2] is Delta-type opioid receptor (Homo sapiens, UniProt P41143). The data set is described as follows: Displacement of [I125]deltorphin from delta-opioid receptor overexpressed in human HEK293 cells. It is filed as cell-based.
Delta-type opioid receptor, sequence (P41143 whole entry): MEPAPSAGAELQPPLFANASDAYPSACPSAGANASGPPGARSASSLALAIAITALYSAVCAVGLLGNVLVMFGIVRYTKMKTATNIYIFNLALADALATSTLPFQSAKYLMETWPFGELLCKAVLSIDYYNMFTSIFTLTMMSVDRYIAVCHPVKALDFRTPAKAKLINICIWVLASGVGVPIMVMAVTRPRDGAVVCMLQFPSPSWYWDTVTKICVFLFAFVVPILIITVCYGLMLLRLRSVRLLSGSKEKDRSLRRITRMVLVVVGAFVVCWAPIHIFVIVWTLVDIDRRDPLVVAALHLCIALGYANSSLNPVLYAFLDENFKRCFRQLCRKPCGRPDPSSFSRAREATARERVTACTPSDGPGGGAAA
The next data set concerns HEK293. The data set can be described thus: Selectivity ratio of IC50 for mu-opioid receptor overexpressed in human HEK293 cells to IC50 for delta-opioid receptor overexpressed in human HEK293 cells. The class given is cell-based.
Data set [3] has as its target Voltage-gated inwardly rectifying potassium channel KCNH2 (Homo sapiens, UniProt Q12809). The data set is described as follows: Inhibition of human Erg.

Voltage-gated inwardly rectifying potassium channel KCNH2, sequence (Q12809 whole entry): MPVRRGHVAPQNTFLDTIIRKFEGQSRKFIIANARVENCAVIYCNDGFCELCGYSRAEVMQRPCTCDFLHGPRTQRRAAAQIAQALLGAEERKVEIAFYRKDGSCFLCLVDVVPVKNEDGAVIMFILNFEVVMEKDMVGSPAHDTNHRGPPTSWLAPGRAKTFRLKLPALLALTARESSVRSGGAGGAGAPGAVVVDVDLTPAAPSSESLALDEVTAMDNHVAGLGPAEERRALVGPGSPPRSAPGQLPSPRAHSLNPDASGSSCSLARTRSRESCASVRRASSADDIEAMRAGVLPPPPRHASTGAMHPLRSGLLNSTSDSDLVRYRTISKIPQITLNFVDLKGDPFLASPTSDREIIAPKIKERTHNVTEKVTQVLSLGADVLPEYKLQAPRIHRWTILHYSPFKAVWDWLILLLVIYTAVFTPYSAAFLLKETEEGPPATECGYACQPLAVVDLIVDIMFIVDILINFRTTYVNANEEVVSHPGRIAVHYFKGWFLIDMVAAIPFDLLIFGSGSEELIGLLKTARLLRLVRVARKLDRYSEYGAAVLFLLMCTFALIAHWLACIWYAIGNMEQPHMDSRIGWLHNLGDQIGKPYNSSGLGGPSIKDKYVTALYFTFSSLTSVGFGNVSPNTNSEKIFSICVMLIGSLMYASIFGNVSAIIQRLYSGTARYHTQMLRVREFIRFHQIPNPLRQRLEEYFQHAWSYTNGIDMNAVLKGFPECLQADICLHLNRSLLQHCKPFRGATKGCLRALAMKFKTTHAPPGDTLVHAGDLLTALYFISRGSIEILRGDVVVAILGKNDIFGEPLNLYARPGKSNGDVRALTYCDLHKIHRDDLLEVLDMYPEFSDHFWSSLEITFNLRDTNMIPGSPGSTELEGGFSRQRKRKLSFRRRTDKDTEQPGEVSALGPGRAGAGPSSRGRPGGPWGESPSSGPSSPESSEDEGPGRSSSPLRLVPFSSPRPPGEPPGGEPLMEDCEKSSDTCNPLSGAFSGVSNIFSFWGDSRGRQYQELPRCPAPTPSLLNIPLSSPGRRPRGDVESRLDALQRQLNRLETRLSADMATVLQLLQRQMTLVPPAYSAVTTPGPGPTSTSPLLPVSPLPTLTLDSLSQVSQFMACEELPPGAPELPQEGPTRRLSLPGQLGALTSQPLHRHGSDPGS

As a reminder, the Papp A→B is the apparent permeability from the apical to the basolateral side of a cell layer. Broadly, the IC50 is the midpoint of a concentration-inhibition curve. A high value points to weaker potency. Take `CCOC(=O)Nc1ccc([C@@H](c2ccc(C(=O)N(CC)CC)cc2)N2CCN(Cc3cscn3)CC2)cc1`: the microsomal CLint in data set [1] worked out at 21 µL/min/mg. For the same compound, the apical-to-basolateral permeability (Papp A→B) with MDR1 (P-gp), human is 0.13 ×10⁻⁶ cm/s. Besides, the 50% inhibitory concentration (IC50) worked out at 1.3 nM in data set [2] and 7300 nM in data set [3]. Moreover, the Ratio IC50 in the data set with HEK293 is 2700.

Consider `CCN(C)C(=O)c1ccc([C@H](c2cccc(NC(=O)C3CC3)c2)N2CCN(CCCOC)CC2)cc1`, for which the microsomal CLint in data set [1] is below 4 µL/min/mg. For the same compound, the IC50 in data set [2] was found to be 23 nM; in data set [3], 13000 nM. Also, the Ratio IC50 in the data set with HEK293 came to 33.

For `CCOC(=O)Nc1ccccc1[C@@H](c1ccc(C(=O)N(CC)CC)cc1)N1CCN(Cc2cscn2)CC1`, the microsomal CLint in data set [1] was 430 µL/min/mg. Also, the Papp A→B in the data set with MDR1 (P-gp), human is below 0.1 ×10⁻⁶ cm/s.

For the compound `CCN(C)C(=O)c1ccc([C@H](c2ccccn2)N2CCN(Cc3ccccn3)CC2)cc1`, the microsomal CLint in data set [1] stood at 20 µL/min/mg. In addition, the apparent permeability from apical to basolateral (Papp A→B) in the data set on MDR1 (P-gp), human was found to be 0.25 ×10⁻⁶ cm/s. Further, the values for the IC50 in data set [2] and in data set [3] were 5.2 nM and above 33000 nM, respectively. Further, the Ratio IC50 in the data set with HEK293 was above 1900.

Consider `CCN(C)C(=O)c1ccc([C@H](c2cccc(NC(=O)C3CC3)c2)N2CCN(Cc3nc(C)cs3)CC2)cc1`, for which the microsomal CLint in data set [1] was found to be 160 µL/min/mg. In addition, the concentration for half-maximal inhibition (IC50) in data set [2] is above 100 nM; in data set [3], 18000 nM. Besides, in the data set on HEK293, the Ratio IC50 was below 100.

For the compound `CCOC(=O)Nc1cccc([C@@H](c2ccc(C(=O)N(C)CC)cc2)N2CCN(Cc3nc[nH]c3C)CC2)c1`, the microsomal CLint in data set [1] was determined as 17 µL/min/mg. Moreover, in the data set with MDR1 (P-gp), human, the Papp A→B was below 0.1 ×10⁻⁶ cm/s. Also, the IC50 in data set [2] is 0.26 nM; in data set [3], above 33000 nM. In the data set with HEK293, the Ratio IC50 came out at 14000.

Consider `CCN(CC)C(=O)c1ccc([C@H](c2cccc(NC(=O)C3CC3)c2)N2CCN(CCOC)CC2)cc1`, for which, in data set [1], the microsomal CLint came to 26 µL/min/mg. Further, in the data set on MDR1 (P-gp), human, the apparent permeability from apical to basolateral (Papp A→B) is below 0.1 ×10⁻⁶ cm/s. Also, the 50% inhibitory concentration (IC50) is 1.1 nM in data set [2] and above 30000 nM in data set [3]. Moreover, in the data set with HEK293, the Ratio IC50 is above 9400.

On to `CCN(C)C(=O)c1ccc([C@H](c2cccnc2)N2CCN(Cc3ccccn3)CC2)cc1`, for which the microsomal CLint in data set [1] amounted to 33 µL/min/mg. Besides, the apparent permeability from apical to basolateral (Papp A→B) in the data set with MDR1 (P-gp), human came out at 0.12 ×10⁻⁶ cm/s. Moreover, the half-inhibitory concentration (IC50) in data set [2] was found to be 2 nM; in data set [3], 13000 nM. Moreover, the Ratio IC50 in the data set on HEK293 was above 5100.

`CCN(C)C(=O)c1ccc([C@H](c2cccc(NC(=O)C3CCC3)c2)N2CCN(Cc3cccnc3)CC2)cc1`: the microsomal CLint in data set [1] stood at 85 µL/min/mg. For the same compound, in the data set on MDR1 (P-gp), human, the Papp A→B is below 0.1 ×10⁻⁶ cm/s. Moreover, the half-maximal inhibitory concentration (IC50) is 6.6 nM in data set [2] and 28000 nM in data set [3]. Further, the Ratio IC50 with HEK293 was above 1500.

Turning to `CCN(CC)C(=O)c1ccc([C@H](c2cccc(NC(=O)OC)c2)N2CCN(Cc3cncs3)CC2)cc1`, in data set [1], the microsomal CLint stood at 100 µL/min/mg. The Papp A→B in the data set with MDR1 (P-gp), human turned out to be 0.22 ×10⁻⁶ cm/s. In data set [2], this compound gave an IC50 of 0.35 nM.

For the compound `CCN(CC)C(=O)c1ccc([C@H](c2cccc(NC(=O)OC)c2)N2CCN(Cc3cccnc3)CC2)cc1`, the microsomal CLint in data set [1] stood at 110 µL/min/mg. Moreover, the Papp A→B in the data set with MDR1 (P-gp), human was determined as 0.3 ×10⁻⁶ cm/s.

In the case of `CCOC(=O)Nc1cccc([C@@H](c2ccc(C(=O)N(CC)CC)cc2)N2CCN(Cc3cscn3)CC2)c1`, the microsomal CLint in data set [1] came to 210 µL/min/mg. Further, in the data set with MDR1 (P-gp), human, the Papp A→B is below 0.1 ×10⁻⁶ cm/s. Moreover, the values for the 50% inhibitory concentration (IC50) in data set [2] and in data set [3] were 0.071 nM and 5400 nM, respectively. In addition, the Ratio IC50 in the data set on HEK293 worked out at 6200.

As to `CCOC(=O)Nc1cccc([C@@H](c2ccc(C(=O)N3CCC3)cc2)N2CCN(Cc3cccnc3)CC2)c1`, the microsomal CLint in data set [1] was 53 µL/min/mg. In the data set with MDR1 (P-gp), human, the apparent permeability from apical to basolateral (Papp A→B) came to 0.18 ×10⁻⁶ cm/s. Further, the concentration for half-maximal inhibition (IC50) is 4.1 nM in data set [2] and 11000 nM in data set [3]. For the same compound, the Ratio IC50 in the data set with HEK293 is above 2200.

For `CCOC(=O)Nc1ccccc1[C@@H](c1ccc(C(=O)N(CC)CC)cc1)N1CCN(Cc2ccccn2)CC1`, in data set [1], the microsomal CLint came to 650 µL/min/mg. In the data set on MDR1 (P-gp), human, the apparent permeability from apical to basolateral (Papp A→B) was 0.43 ×10⁻⁶ cm/s. Moreover, the IC50 in data set [2] came out at 1.4 nM; in data set [3] it was 9900 nM. For the same compound, the Ratio IC50 in the data set with HEK293 was above 6000.

For `CCN(CC)C(=O)c1ccc([C@H](c2cccc(NC(=O)C3CC3)c2)N2CCN(Cc3ccccn3)CC2)cc1`, in data set [1], the microsomal CLint was 260 µL/min/mg. Besides, the figures for the half-maximal inhibitory concentration (IC50) in data set [2] and in data set [3] were 0.068 nM and 20000 nM, respectively. The Ratio IC50 in the data set on HEK293 is above 120000.

Regarding `CCOC(=O)Nc1cccc([C@@H](c2ccc(C(=O)N(C)CC)cc2)N2CCN(Cc3c[nH]c(C)n3)CC2)c1`, the microsomal CLint in data set [1] was below 4 µL/min/mg. Also, in the data set with MDR1 (P-gp), human, the apparent permeability from apical to basolateral (Papp A→B) was below 0.1 ×10⁻⁶ cm/s. Also, the values for the IC50 in data set [2] and in data set [3] were 0.7 nM and above 33000 nM, respectively. Further, in the data set on HEK293, the Ratio IC50 was above 12000.

Turning to `CCN(C)C(=O)c1ccc([C@H](c2cccnc2)N2CCN(Cc3cscn3)CC2)cc1`, the microsomal CLint in data set [1] is 40 µL/min/mg. Further, the Papp A→B in the data set with MDR1 (P-gp), human is below 0.1 ×10⁻⁶ cm/s. Besides, the IC50 in data set [2] was 4.7 nM.

For `CN(CCO)C(=O)c1ccc([C@H](c2cccc(NC(=O)C3CC3)c2)N2CCN(Cc3ccc(F)cc3)CC2)cc1`, in data set [1], the microsomal CLint was determined as 36 µL/min/mg. Moreover, the apparent permeability from apical to basolateral (Papp A→B) in the data set with MDR1 (P-gp), human was below 0.1 ×10⁻⁶ cm/s. Also, the IC50 stood at 0.27 nM in data set [2] and 15000 nM in data set [3]. For the same compound, the Ratio IC50 with HEK293 came out at 11000.

Turning to `CCN(CC)C(=O)c1ccc([C@H](c2cccc(NC(=O)C3CC3)c2)N2CCN(Cc3ccc(F)cc3)CC2)cc1`, the microsomal CLint in data set [1] is 150 µL/min/mg. The apparent permeability from apical to basolateral (Papp A→B) in the data set with MDR1 (P-gp), human is below 0.1 ×10⁻⁶ cm/s. For the same compound, the IC50 in data set [2] is 0.29 nM; in data set [3], 11000 nM. The Ratio IC50 in the data set with HEK293 came to 5200.

With `O=C(Nc1cccc([C@@H](c2ccc(C(=O)N3CCC3)cc2)N2CCN(Cc3ccc(F)cc3)CC2)c1)C1CC1`, the microsomal CLint in data set [1] was 49 µL/min/mg. Also, the Papp A→B with MDR1 (P-gp), human is below 0.1 ×10⁻⁶ cm/s. Besides, the results for the IC50 in data set [2] and in data set [3] were 0.9 nM and 3600 nM, respectively. In the data set with HEK293, the Ratio IC50 is 480.

Take `CCN(C)C(=O)c1ccc([C@H](c2cccc(NC(=O)OC)c2)N2CCN(Cc3cscn3)CC2)cc1`: the microsomal CLint in data set [1] turned out to be 38 µL/min/mg. The Papp A→B with MDR1 (P-gp), human amounted to 0.12 ×10⁻⁶ cm/s. In addition, the IC50 turned out to be 0.094 nM in data set [2] and 17000 nM in data set [3]. Further, the Ratio IC50 in the data set on HEK293 turned out to be 15000.

The record behind these values is ChEMBL document CHEMBL1938393, “Multiparameter exploration of piperazine derivatives as δ-opioid receptor agonists for CNS indications” (Bioorg Med Chem Lett, 2012).
